According to publication PMC3172994 (Biochemistry, 2011):
“And” between values parts separate entries of the source, which are not always exact repeats. Equal values may be shown once. Read-outs that look alike come from different tables or passages of the source.

Assays:
thrombin [1] = settings: cited from earlier work
BT (bovine thrombin) = BT (bovine thrombin) (Bos taurus, UniProt P00735); assay type: biochemical; settings: not shown
How it was run: (§1)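 Purified α-thrombin with the test compound in 20 mM phosphate or Tris, pH 7.4, 150 mM NaCl, 0.1 mM EDTA or CaCl₂, 0.1% PEG 8000. Cuvette format: 5 nM enzyme, 50 μM Spectrozyme TH, room temperature. Plate format: 12.5 nM enzyme, 10 min preincubation at 25 °C. Initial A405 rate taken as activity relative to a no-compound control. A logistic fit gave IC50, Hill slope and maximal inhibition (from Y0, YM).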

thrombin [2] = settings: cited from earlier work; remark: listed apart in the source
human α-thrombin [3] = target: T1, human α-thrombin (Homo sapiens, UniProt P00734); assay type: biochemical
How it was run: as §1

[4] = target: HT cleavage of human fibrinogen (Homo sapiens, UniProt P00734); assay: Turbidimetric assay of thrombin cleavage of fibrinogen; assay type: biochemical; settings: 0.7 - 1.8 mM SOS, turbidity at 600 nm
human α-thrombin [5] = target: T1, human α-thrombin; assay: PABA fluorescence titration of SOS binding to human thrombin; settings: for ΔG° / ΔFMAX / Kd: pH 7.4, 25 °C; for ΔFMAX: PABA fluorescence λEM 370 nm; for Kd: read-out: KD,OBS
[6] = pH 7.4, I = 0.15, 25 °C, Spectrozyme TH

## N=C(N)c1ccc(N)cc1 [PABA, p-aminobenzamidine]
Thrombin [1]
  Kd: 60 to 80 µM

## O=S(=O)(O)OC[C@H]1O[C@@](COS(=O)(=O)O)(O[C@H]2O[C@H](COS(=O)(=O)O)[C@@H](OS(=O)(=O)O)[C@H](OS(=O)(=O)O)[C@H]2OS(=O)(=O)O)[C@@H](OS(=O)(=O)O)[C@@H]1OS(=O)(=O)O [SOS, Sucrose octasulfate]
BT (bovine thrombin)
  maximal inhibition of Spectrozyme TH hydrolysis: 20 ± 2.0%
Thrombin [2]
  inhibition of thrombin hydrolysis of CBS31.39: ≤ 10%
Human α-thrombin [3]; HT, from Y0 and YM of equation 3
  maximal inhibition of Spectrozyme TH hydrolysis: 13.5 ± 0.2%
Human α-thrombin [3]; [6]
  Hill slope: 1.5 ± 0.5
  IC50: 4.5 ± 1.1 µM
[4]
  effect on fibrinogen cleavage profile: gradual increase in the lag time of cleavage
Human α-thrombin [5]
  contribution due to non-ionic forces: 10 kJ/mol
Human α-thrombin [5]; 20 mM sodium phosphate, pH 7.4, 50 mM NaCl
  maximal decrease in fluorescence at 370 nm: approximately 5%
Human α-thrombin [5]; 50 mM NaCl
  ΔG°: 33.1 ± 0.42 kJ/mol
  ΔFMAX: −4.8±0.1%
Human α-thrombin [5]; 150 mM NaCl
  ΔG°: 26.8 ± 0.84 kJ/mol
  ΔFMAX: −6.4±0.3%
  Kd: 22 ± 4 µM
Human α-thrombin [5]; 250 mM NaCl
  ΔG°: 21.8 ± 0.84 kJ/mol
  ΔFMAX: −9.2±0.6%
  Kd: 149 ± 25 µM
Human α-thrombin [5]; SOS - HT vs heparin - HT
  non-ionic contribution relative to heparin - HT complex: approximately 12.5 fold
Human α-thrombin [5]; pH 7.4
  slope of logKD,OBS vs log[Na+]: 3.8 ± 0.5
Human α-thrombin [5]; pH 7.4, I 0.15
  contribution of non-ionic forces, share of total binding energy: approximately 35%
Human α-thrombin [5]; pH 7.4, I = 0.15, 25 °C
  ionic binding energy: 18.8 kJ/mol
Human α-thrombin [5]; 50 mM NaCl, I = 0.085
  Kd: ~1.4 µM and 1.4 µM
